Data taken from ChEMBL document CHEMBL4808178 (J Med Chem, 2021).
The source made the active and inactive calls. The calls are words filed in the database; no cut-off is given here.

Tests used:
L02 = test: Cytotoxicity against human L02 cells assessed as reduction in cell viability incubated for 72 hrs by MTT assay; assay type: cell-based; conditions: L02, 72 h
Summary of the method: (§1)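 About 5 × 10³ cells/well, seeded overnight at 37 °C, 5% CO₂, in DMEM or RPMI-1640 with 10% FBS and antibiotics. DMSO-dissolved compounds diluted in medium, exposure 72 h.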

PC-3 = test: Cytotoxicity against human PC3 cells assessed as reduction in cell viability incubated for 72 hrs by MTT assay; assay type: functional, cell-based; conditions: PC-3, 72 h; summary of the method: as §1
HCT-116 [1] = test: Induction of apoptosis in human HCT116 cells assessed as late apoptotic cells at 5 uM after 24 hrs by annexin V-FITC/propidium iodide staining based flow cytometry (reference value: 5.1%); assay type: functional
HCT-116 [2] = test: Induction of apoptosis in human HCT116 cells assessed as necrotic cells at 5 uM after 24 hrs by annexin V-FITC/propidium iodide staining based flow cytometry (reference value: 5.6%); assay type: functional
HCT-116 [3] = test: Induction of apoptosis in human HCT116 cells assessed as viable cells at 5 uM after 24 hrs by annexin V-FITC/propidium iodide staining based flow cytometry (reference value: 88.3%); assay type: functional; conditions: read-out: Activity
HCT-116 [4] = test: Induction of cell cycle arrest in human HCT116 cells assessed as accumulation at G2/M phase at 20 uM after 24 hrs by propidium iodide-staining based flow cytometry (reference value: 14.67%); assay type: functional
HCT-116 [5] = test: Inhibition of cell stemness in human HCT116 cells assessed as morphological alterations at 5 uM after 10 days by microscopic analysis; assay type: functional, cell-based; conditions: time 10.0 day
Summary of the method: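 Sorted ALDH⁺ HCT-116 cells, 800/well, in serum-free DMEM with B27 (1:50), EGF 20 ng/mL, β-FGF 10 ng/mL; co-incubated with compound (5 μM) or DMSO vehicle for 10 days; sphere number, diameter and morphology scored from microscopy images; mean ± SD, n = 3.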

[6] = Volume of distribution in Sprague-Dawley rat at 25 mg/kg, po measured up to 48 hrs by LC-MS/MS analysis; assay type: ADME, organism-based; conditions: in vivo
Summary of the method: (§2)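 Overnight-fasted male SD rats (250−270 g, n = 3/group), single oral 25 mg/kg in 5% CMC-Na (reference sodium salt in phosphate buffer); plasma at 0.25–48 h (12 timepoints), stored −40 °C; LC−MS/MS with internal-standard calibration 3–3000 ng/mL; parameters fitted by model.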

[7] = target: T1, Aldehyde dehydrogenase 1A1 (Homo sapiens) (UniProt P00352); test: Inhibition of ALDH1A1 in human HCT116 cells at 5 uM after 24 hrs by aldefluor staining based fluorescence analysis; assay type: cell-based; conditions: HCT-116
T1 sequence (whole entry): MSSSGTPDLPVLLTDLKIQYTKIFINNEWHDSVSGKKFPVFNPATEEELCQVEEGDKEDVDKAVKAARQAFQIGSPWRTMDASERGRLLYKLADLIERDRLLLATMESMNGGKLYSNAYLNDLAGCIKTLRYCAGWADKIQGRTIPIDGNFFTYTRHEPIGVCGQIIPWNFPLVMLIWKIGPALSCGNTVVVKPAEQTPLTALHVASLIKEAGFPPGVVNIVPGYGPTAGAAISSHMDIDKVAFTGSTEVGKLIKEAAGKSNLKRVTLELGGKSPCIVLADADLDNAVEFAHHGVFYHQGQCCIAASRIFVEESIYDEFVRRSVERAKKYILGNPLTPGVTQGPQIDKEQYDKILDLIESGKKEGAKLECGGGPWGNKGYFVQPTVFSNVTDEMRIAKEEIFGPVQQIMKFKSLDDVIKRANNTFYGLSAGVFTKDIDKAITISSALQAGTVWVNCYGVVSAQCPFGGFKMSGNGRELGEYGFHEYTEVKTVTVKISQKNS
Summary of the method: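 HCT-116 cells, 2 × 10⁵/well, grown overnight at 37 °C, 5% CO₂, then treated 24 h (vehicle DMSO). Aldefluor staining read in FITC channel by FACS for proportion of ALDH⁺ cells; DEAB-pretreated cells set baseline fluorescence.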

T-24 = test: Cytotoxicity against human T24 cells assessed as reduction in cell viability incubated for 72 hrs by MTT assay; assay type: functional, cell-based; conditions: T-24, 72 h; summary of the method: as §1
[8] = MRT(0 to t) in Sprague-Dawley rat at 25 mg/kg, po measured up to 48 hrs by LC-MS/MS analysis; assay type: ADME, organism-based; conditions: in vivo; summary of the method: as §2
[9] = AUC(0 to t) in Sprague-Dawley rat at 25 mg/kg, po measured up to 48 hrs by LC-MS/MS analysis; assay type: ADME, organism-based; parameters: route oral, dose 25 mg/kg, time <=48; conditions: in vivo
Summary of the method: (§3)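 Overnight-fasted male SD rats (about 250−270 g), three per group, single oral 25 mg/kg; test compound suspended in 5% CMC-Na, control as sodium salt in phosphate buffer. Blood sampled 0.25–48 h, plasma by centrifugation, stored −40 °C, quantified by LC−MS/MS against plasma standard curve (3–3000 ng/mL) with internal standard; model-fitted PK parameters.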

HCT-116 [10] = test: Induction of cell cycle arrest in human HCT116 cells assessed as accumulation at S phase at 20 uM after 24 hrs by propidium iodide-staining based flow cytometry (reference value: 36.43%); assay type: functional
[11] = MRT(0 to infinity) in Sprague-Dawley rat at 25 mg/kg, po measured up to 48 hrs by LC-MS/MS analysis; assay type: ADME, organism-based; conditions: in vivo; summary of the method: as §2
[12] = AUC(0 to infinity) in Sprague-Dawley rat at 25 mg/kg, po measured up to 48 hrs by LC-MS/MS analysis; assay type: ADME, organism-based; parameters: route oral, dose 25 mg/kg, time <=48; conditions: in vivo; summary of the method: as §3
HT-29 = test: Cytotoxicity against human HT-29 cells assessed as reduction in cell viability incubated for 72 hrs by MTT assay; assay type: functional, cell-based; conditions: HT-29, 72 h
[13] = Half life in Sprague-Dawley rat at 25 mg/kg, po measured up to 48 hrs by LC-MS/MS analysis; assay type: ADME, organism-based; conditions: in vivo; summary of the method: as §3
HCT-116 [14] = test: Cytotoxicity against human HCT-116 cells assessed as reduction in cell viability incubated for 72 hrs by MTT assay; assay type: functional, cell-based; conditions: HCT-116, 72 h; summary of the method: as §1
HCT-116 [15] = test: Induction of apoptosis in human HCT116 cells assessed as early apoptotic cells at 5 uM after 24 hrs by annexin V-FITC/propidium iodide staining based flow cytometry (reference value: 1%); assay type: functional
HCT-116 [16] = test: Inhibition of cell stemness in human HCT116 cells assessed as inhibition of CD44+/CD133+ expression at 20 uM after 24 hrs by flow cytometry analysis; assay type: functional
Summary of the method: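 ALDH⁺ HCT-116 subpopulation sorted by flow cytometry; 2 × 10⁵ cells/well seeded overnight at 37 °C, 5% CO₂; treated 20 μM for 24 h (vehicle DMSO); stained with PE anti-CD133 and FITC anti-CD44 30 min; CD44⁺/CD133⁺ read by flow cytometry.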

[17] = Cmax in Sprague-Dawley rat at 25 mg/kg, po measured up to 48 hrs by LC-MS/MS analysis; assay type: ADME, organism-based; parameters: route oral, dose 25 mg/kg, time <=48; conditions: in vivo; summary of the method: as §3
MCF7 = test: Cytotoxicity against human MCF7 cells assessed as reduction in cell viability incubated for 72 hrs by MTT assay; assay type: functional, cell-based; conditions: MCF7, 72 h; summary of the method: as §1
[18] = Tmax in Sprague-Dawley rat at 25 mg/kg, po measured up to 48 hrs by LC-MS/MS analysis; assay type: ADME, organism-based; conditions: in vivo; summary of the method: as §2
HCT-116 [19] = test: Induction of cell cycle arrest in human HCT116 cells assessed as accumulation at G0/G1 phase at 20 uM after 24 hrs by propidium iodide-staining based flow cytometry (reference value: 48.89%); assay type: functional
[20] = Clearance in Sprague-Dawley rat at 25 mg/kg, po measured up to 48 hrs by LC-MS/MS analysis; assay type: ADME, organism-based; conditions: in vivo; summary of the method: as §3
HCT-116 [21] = test: Antitumor activity against human HCT116 cells xenografted in BALB/c athymic nude mouse assessed as tumor growth inhibition at 60 mg/kg, po administered twice daily for 4 weeks and measured every 3 days; assay type: functional; conditions: HCT-116, po, 672 h, read-out: TGI
Summary of the method: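 Male BALB/c athymic nude mice, 5 weeks old, 16−18 g, given 0.2 mL of 5 × 10⁷ cells/mL HCT-116 in right armpit. At about 100 mm³, randomized to groups of five; intragastric dosing twice daily for 4 weeks. Tumor volume and body weight every 3 days; tumors weighed after sacrifice; organs HE-stained.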

O=C(O)c1ccc2c(c1)nc(Nc1cccc(Cl)c1)c1ccncc12 [SILMITASERTIB]
IC50 (L02): 23 µM | IC50 (PC-3): 12.8 µM | Activity (HCT-116 [1]): 8.3% | Activity (HCT-116 [2]): 4.2% | viability at 5 µM (HCT-116 [3]): 80.7% | Activity (HCT-116 [4]): 11.21% | inhibition (HCT-116 [5]): Active | Vd [6]: 2.39 L/kg | inhibition [7]: 61% | IC50 (T-24): 12.9 µM | MRT last at 48 h [8]: 6.45 h | AUC(0-t) at 48 h [9]: 38900 ng·h/mL | Activity (HCT-116 [10]): 26.31% | MRT inf [11]: 6.52 h | AUC(0-inf) [12]: 40000 ng·h/mL | IC50 (HT-29): 16 µM | half-life [13]: 5.82 h | IC50 (HCT-116 [14]): 13.2 µM | Activity (HCT-116 [15]): 6.8% | inhibition at 20 µM (HCT-116 [16]): 58% | Cmax [17]: 6790 ng/mL | IC50 (MCF7): 15.3 µM | Tmax [18]: 2 h | Activity (HCT-116 [19]): 62.48% | CL/F [20]: 10.5 mL/min/kg | inhibition in vivo at 60 mg/kg (HCT-116 [21]): 15%
